For nine molecules, MIC results are on record in ChEMBL document CHEMBL4330165, “Absolute Configuration of Bioactive Azaphilones from the Marine-Derived Fungus Pleosporales sp. CF09-1” (2019).

In brackets after ≈: the same amount, converted by molar mass. Some results are limits rather than exact numbers.

What all share (type): functional
In one assay the test system is Fusarium oxysporum. As to the kind of experiment: Antifungal activity against […] oxysporum CICC 41029 after 48 hrs by broth dilution assay. The settings on record: CICC 41029, 48 h. Summed up: (§1)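 Conventional broth dilution. Fungi were grown on PDA at 28 °C for 72 h. Seed culture was diluted in PYG (peptone 1.0%, glucose 2.0%, yeast extract 1.0%) in 96-well plates. DMSO stocks (10 mg/mL) were serially diluted to in-test 0.78–100 μg/mL. Plates were incubated 48 h at 28 °C, humidified. Ketoconazole was the positive control and DMSO the negative control. MIC was the endpoint.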
On the technique in general: In broth dilution the organism is exposed to a series of concentrations in liquid medium.

The next assay concerns Alternaria brassicicola. As to the kind of experiment: Antifungal activity against Alternaria brassicicola CICC 2646 after 48 hrs by broth dilution assay. As to conditions: CICC 2646, 48 h. Summed up:
as §1

The next assay deals with Botryosphaeria dothidea. Briefly: Antifungal activity against Botryosphaeria dothidea CICC 2678 after 48 hrs by broth dilution assay. As to conditions: CICC 2678, 48 h. The method, boiled down: as §1
The next assay deals with Vibrio anguillarum. Briefly: Antibacterial activity against Vibrio anguillarum CICC 10475 after 48 hrs by broth dilution method. The method, boiled down:
(§2)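 Microbroth dilution in LB medium (peptone 10 g/L, yeast extract 5 g/L, NaCl 10 g/L). Ciprofloxacin served as positive control. MIC was read as the endpoint.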

A further assay deals with Vibrio parahaemolyticus. As to the kind of experiment: Antibacterial activity against Vibrio parahaemolyticus CICC 10552 after 48 hrs by broth dilution method. Summed up:
as §2

The test system of another assay is Vibrio alginolyticus. Briefly: Antibacterial activity against Vibrio alginolyticus CICC 21664 after 48 hrs by broth dilution method. As to conditions: CICC 21664, 48 h. Summed up: as §2

The term MIC denotes the lowest concentration that inhibits growth of the organism.

For the molecule `C/C=C(\C)[C@H](OC(C)=O)[C@H](C)C(=O)O[C@@]1(C)C(=O)C=C2C=C(c3c(C)cccc3O)OC=C2C1=O`, the MIC came out at 25 µg/mL (≈ 52 µM) against Fusarium oxysporum, 6.3 µg/mL (≈ 13.1 µM) with Alternaria brassicicola and 3.1 µg/mL (≈ 6.45 µM) against Botryosphaeria dothidea.

On to `COC(CO)CC1=CC2=CC(=O)[C@@](C)(O)[C@@H](OC(=O)c3c(C)cc(O)cc3O)[C@@H]2CO1` (stereo in doubt; 7), for which the MIC against Vibrio anguillarum worked out at 6.3 µg/mL (≈ 14.5 µM); in the assay on Vibrio parahaemolyticus it was 25 µg/mL (≈ 57.5 µM).

With `CO[C@@H]1CO[C@@]2(CC3=CC(=O)[C@@](C)(O)[C@@H](OC(=O)c4c(C)cc(O)cc4O)[C@@H]3CO2)C1`, the MIC in the assay on Fusarium oxysporum was greater than 50 µg/mL; with Vibrio alginolyticus it was 25 µg/mL (≈ 57.5 µM); with Alternaria brassicicola, greater than 50 µg/mL; in the assay with Botryosphaeria dothidea, greater than 50 µg/mL.

With `C/C=C(\C)[C@H](OC(C)=O)[C@H](C)C(=O)O[C@@]1(C)C(=O)C=C2C=C(C3=C(C)CCCC3=O)OC=C2C1=O`, the values for the MIC with Fusarium oxysporum, against Alternaria brassicicola and with Botryosphaeria dothidea were 6.3 µg/mL (≈ 13.1 µM), 13 µg/mL (≈ 26.9 µM) and 13 µg/mL (≈ 26.9 µM), respectively.

Regarding `COC(CO)CC1=CC2=CC(=O)[C@@](C)(O)[C@@H](OC(=O)c3c(C)cc(O)cc3O)[C@@H]2CO1` (stereo in doubt; 6), the MIC with Vibrio anguillarum is 13 µg/mL (≈ 29.9 µM); in the assay with Vibrio parahaemolyticus, 6.3 µg/mL (≈ 14.5 µM).

Take `CO[C@H]1CO[C@@]2(CC3=CC(=O)[C@@](C)(O)[C@@H](OC(=O)c4c(C)cc(O)cc4O)[C@@H]3CO2)C1`: the MIC was greater than 50 µg/mL against Fusarium oxysporum, 25 µg/mL (≈ 57.5 µM) in the assay with Vibrio alginolyticus, greater than 50 µg/mL with Alternaria brassicicola and greater than 50 µg/mL in the assay with Botryosphaeria dothidea.

Turning to `O=C(O)c1cn(C2CC2)c2cc(N3CCNCC3)c(F)cc2c1=O` [CIPROFLOXACIN], the MIC in the assay on Vibrio anguillarum (Vibrio anguillarum, CICC 10475, 48 h, read-out: MIC) came out at 6.3 µg/mL (≈ 19 µM); in the assay with Vibrio parahaemolyticus (Vibrio parahaemolyticus, CICC 10552, 48 h, read-out: MIC), 3.1 µg/mL (≈ 9.36 µM); against Vibrio alginolyticus, 13 µg/mL (≈ 39.2 µM).

With `CC(=O)N1CCN(c2ccc(OCC3COC(Cn4ccnc4)(c4ccc(Cl)cc4Cl)O3)cc2)CC1` (configuration not stated) [KETOCONAZOLE], the minimal inhibitory concentration (MIC) against Fusarium oxysporum was 6.3 µg/mL (≈ 11.9 µM); against Alternaria brassicicola, 3.1 µg/mL (≈ 5.83 µM); against Botryosphaeria dothidea, 3.1 µg/mL (≈ 5.83 µM).

Take `C/C=C(\C)[C@H](OC(C)=O)[C@H](C)C(=O)O[C@@]1(C)C(=O)C2=COC(C3=C(C)CCCC3=O)=CC2=C(Cl)C1=O`: the figures for the MIC with Fusarium oxysporum, against Alternaria brassicicola and against Botryosphaeria dothidea were 1.6 µg/mL (≈ 3.09 µM), 1.6 µg/mL (≈ 3.09 µM) and 13 µg/mL (≈ 25.1 µM), respectively.
